Experimental data as given in ChEMBL document CHEMBL4689842, “EUbOPEN Chemogenomics Library wave 1” (2021).

Test system: Fibroblast
Test: Multiplex assay against human fibroblast
Type: toxicity, cell-based
How it was run: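 Phenotypes for tubulin, mitochondrial mass and membrane permeability are expressed as per cents of healthy-nucleus cells. Cells were stained live at seeding with Hoechst33342, BioTracker Green Microtubule Cytoskeleton Dye, MitoTracker Red and Annexin V Alexa Fluor 680, then imaged after compound addition on a CQ1 microscope at 37°C and 5% CO2. Machine-learning gating in CellPathfinder separated Hoechst high-intensity objects from normal cells, divided normal cells by nuclear state (healthy, pyknosed, fragmented) and divided pyknosed cells into mitotic or apoptotic.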

[1] = 12 h, 1 µM, compound concentration 1 uM, replicate 1
[2] = 12 h, 1 µM, compound concentration 1 uM, replicate 2
[3] = 12 h, 10 µM, compound concentration 10 uM, replicate 1
[4] = 12 h, 10 µM, compound concentration 10 uM, replicate 2
[5] = 24 h, 1 µM, compound concentration 1 uM, replicate 1
[6] = 24 h, 1 µM, compound concentration 1 uM, replicate 2
[7] = 24 h, 10 µM, compound concentration 10 uM, replicate 1
[8] = 24 h, 10 µM, compound concentration 10 uM, replicate 2
[9] = 48 h, 1 µM, compound concentration 1 uM, replicate 1
[10] = 48 h, 1 µM, compound concentration 1 uM, replicate 2
[11] = 48 h, 10 µM, compound concentration 10 uM, replicate 1
[12] = 48 h, 10 µM, compound concentration 10 uM, replicate 2

CCCn1c(=O)c2[nH]c(C34CC5CC(CC3C5)C4)nc2n(CCC)c1=O [ROLOFYLLINE]
Population Apoptotic (%) [1]: 67%
Population Fragmented Nuclei (%) [1]: 13%
Population Healthy Nuclei (%) [1]: 55%
Population Hoechst High Intensity Objects (%) [1]: 9%
Population Membrane Permeable-Phenotype (%) [1]: 24%
Population Mitochondria Different-Phenotype (%) [1]: 10%
Population Mitotic Cells (%) [1]: 32%
Population Normal (%) [1]: 90%
Population Pyknosed Nuclei (%) [1]: 31%
Population Tubulin-Different-Phenotype (%) [1]: 63%
Total Cell Count [1]: 98
Population Apoptotic (%) [2]: 71%
Population Fragmented Nuclei (%) [2]: 4%
Population Healthy Nuclei (%) [2]: 88%
Population Hoechst High Intensity Objects (%) [2]: 3%
Population Membrane Permeable-Phenotype (%) [2]: 12%
Population Mitochondria Different-Phenotype (%) [2]: 15%
Population Mitotic Cells (%) [2]: 28%
Population Normal (%) [2]: 96%
Population Pyknosed Nuclei (%) [2]: 7%
Population Tubulin-Different-Phenotype (%) [2]: 20%
Total Cell Count [2]: 81
Population Apoptotic (%) [3]: 46%
Population Fragmented Nuclei (%) [3]: 13%
Population Healthy Nuclei (%) [3]: 42%
Population Hoechst High Intensity Objects (%) [3]: 13%
Population Membrane Permeable-Phenotype (%) [3]: 23%
Population Mitochondria Different-Phenotype (%) [3]: 37%
Population Mitotic Cells (%) [3]: 53%
Population Normal (%) [3]: 86%
Population Pyknosed Nuclei (%) [3]: 43%
Population Tubulin-Different-Phenotype (%) [3]: 88%
Total Cell Count [3]: 137
Population Apoptotic (%) [4]: 55%
Population Healthy Nuclei (%) [4]: 74%
Population Hoechst High Intensity Objects (%) [4]: 3%
Population Membrane Permeable-Phenotype (%) [4]: 46%
Population Mitochondria Different-Phenotype (%) [4]: 73%
Population Mitotic Cells (%) [4]: 44%
Population Normal (%) [4]: 96%
Population Pyknosed Nuclei (%) [4]: 12%
Population Tubulin-Different-Phenotype (%) [4]: 100%
Total Cell Count [4]: 99
Population Apoptotic (%) [5]: 31%
Population Fragmented Nuclei (%) [5]: 20%
Population Healthy Nuclei (%) [5]: 56%
Population Hoechst High Intensity Objects (%) [5]: 13%
Population Membrane Permeable-Phenotype (%) [5]: 39%
Population Mitochondria Different-Phenotype (%) [5]: 9%
Population Mitotic Cells (%) [5]: 68%
Population Normal (%) [5]: 86%
Population Pyknosed Nuclei (%) [5]: 23%
Population Tubulin-Different-Phenotype (%) [5]: 73%
Total Cell Count [5]: 109
Population Apoptotic (%) [6]: 40%
Population Fragmented Nuclei (%) [6]: 7%
Population Healthy Nuclei (%) [6]: 88%
Population Hoechst High Intensity Objects (%) [6]: 5%
Population Membrane Permeable-Phenotype (%) [6]: 6%
Population Mitochondria Different-Phenotype (%) [6]: 11%
Population Mitotic Cells (%) [6]: 60%
Population Normal (%) [6]: 94%
Population Pyknosed Nuclei (%) [6]: 4%
Population Tubulin-Different-Phenotype (%) [6]: 15%
Total Cell Count [6]: 83
Population Apoptotic (%) [7]: 36%
Population Fragmented Nuclei (%) [7]: 17%
Population Healthy Nuclei (%) [7]: 43%
Population Hoechst High Intensity Objects (%) [7]: 13%
Population Membrane Permeable-Phenotype (%) [7]: 31%
Population Mitochondria Different-Phenotype (%) [7]: 39%
Population Mitotic Cells (%) [7]: 63%
Population Normal (%) [7]: 86%
Population Pyknosed Nuclei (%) [7]: 39%
Population Tubulin-Different-Phenotype (%) [7]: 87%
Total Cell Count [7]: 128
Population Apoptotic (%) [8]: 56%
Population Fragmented Nuclei (%) [8]: 9%
Population Healthy Nuclei (%) [8]: 58%
Population Hoechst High Intensity Objects (%) [8]: 5%
Population Membrane Permeable-Phenotype (%) [8]: 41%
Population Mitochondria Different-Phenotype (%) [8]: 81%
Population Mitotic Cells (%) [8]: 43%
Population Normal (%) [8]: 94%
Population Pyknosed Nuclei (%) [8]: 31%
Population Tubulin-Different-Phenotype (%) [8]: 100%
Total Cell Count [8]: 120
Population Apoptotic (%) [9]: 31%
Population Fragmented Nuclei (%) [9]: 28%
Population Healthy Nuclei (%) [9]: 55%
Population Hoechst High Intensity Objects (%) [9]: 14%
Population Membrane Permeable-Phenotype (%) [9]: 23%
Population Mitochondria Different-Phenotype (%) [9]: 3%
Population Mitotic Cells (%) [9]: 68%
Population Normal (%) [9]: 85%
Population Pyknosed Nuclei (%) [9]: 15%
Population Tubulin-Different-Phenotype (%) [9]: 58%
Total Cell Count [9]: 118
Population Apoptotic (%) [10]: 0%
Population Fragmented Nuclei (%) [10]: 25%
Population Healthy Nuclei (%) [10]: 73%
Population Hoechst High Intensity Objects (%) [10]: 13%
Population Membrane Permeable-Phenotype (%) [10]: 34%
Population Mitochondria Different-Phenotype (%) [10]: 5%
Population Mitotic Cells (%) [10]: 100%
Population Normal (%) [10]: 86%
Population Pyknosed Nuclei (%) [10]: 1%
Population Tubulin-Different-Phenotype (%) [10]: 70%
Total Cell Count [10]: 87
Population Apoptotic (%) [11]: 62%
Population Fragmented Nuclei (%) [11]: 31%
Population Healthy Nuclei (%) [11]: 46%
Population Hoechst High Intensity Objects (%) [11]: 17%
Population Membrane Permeable-Phenotype (%) [11]: 26%
Population Mitochondria Different-Phenotype (%) [11]: 51%
Population Mitotic Cells (%) [11]: 37%
Population Normal (%) [11]: 82%
Population Pyknosed Nuclei (%) [11]: 21%
Population Tubulin-Different-Phenotype (%) [11]: 86%
Total Cell Count [11]: 134
Population Apoptotic (%) [12]: 50%
Population Fragmented Nuclei (%) [12]: 37%
Population Healthy Nuclei (%) [12]: 57%
Population Hoechst High Intensity Objects (%) [12]: 50%
Population Membrane Permeable-Phenotype (%) [12]: 21%
Population Mitochondria Different-Phenotype (%) [12]: 34%
Population Mitotic Cells (%) [12]: 50%
Population Normal (%) [12]: 50%
Population Pyknosed Nuclei (%) [12]: 5%
Population Tubulin-Different-Phenotype (%) [12]: 82%
Total Cell Count [12]: 160
